In the library only some 4.7% were active in any assay of this set; here they are far more common.
ADAM10 inh – ADAM10 inhibition, QFRET primary screen; inhibition, % at 7 µM; O14672; AID 720582; recombinant ADAM10, EDANS/DABCYL FRET peptide cleavage, 3 h; actives 0.62% (n = 370,000);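 active means inhibition above a per-campaign cutoff equal to the mean of compounds falling between control-based bounds plus 3 SD, cut at about 20% in these data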;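 further: 0% = DMSO wells while the 100% control is not disclosed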
Target sequence (O14672 214-748 limits assumed): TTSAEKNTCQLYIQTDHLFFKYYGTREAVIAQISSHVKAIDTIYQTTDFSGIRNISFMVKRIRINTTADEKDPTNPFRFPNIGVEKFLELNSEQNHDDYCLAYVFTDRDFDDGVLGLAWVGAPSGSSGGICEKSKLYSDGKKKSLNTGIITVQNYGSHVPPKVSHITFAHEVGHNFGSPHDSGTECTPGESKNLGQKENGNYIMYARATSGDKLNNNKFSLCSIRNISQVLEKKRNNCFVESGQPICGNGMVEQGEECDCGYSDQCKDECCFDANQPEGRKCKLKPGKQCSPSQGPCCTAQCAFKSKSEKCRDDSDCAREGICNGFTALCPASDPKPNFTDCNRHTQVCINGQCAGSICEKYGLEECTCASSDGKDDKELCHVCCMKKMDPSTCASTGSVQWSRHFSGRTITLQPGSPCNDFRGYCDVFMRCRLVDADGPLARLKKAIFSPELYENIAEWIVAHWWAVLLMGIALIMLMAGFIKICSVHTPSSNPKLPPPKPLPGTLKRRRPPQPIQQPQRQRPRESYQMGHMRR
MPTP block – blocks calcium-induced mitochondrial swelling; isolated mouse mitochondria, Ca2+ swelling absorbance, 30 min; AID 602449; inhibition, % at 10 µM; actives 1.4% (n = 360,000);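 active means inhibition of 50% or more, scaled per plate between neutral and stimulator controls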;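 further: 0% = DMSO wells given calcium and 100% = 1 mM EGTA wells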
GRIN3A LBD mod – modulates the human NR3A ligand-binding domain | NR3A LBD differential scanning fluorimetry, Tm shift; 0% = protein alone, 100% = glycine-bound protein | Tm shift relative to glycine control, % at 25 µM | actives 2.5% (n = 340,000) | AID 1259313;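 active means melting temperature shift of at least 10% of the positive control shift, at one fixed dose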
ADAM17 inh – inhibitors of human ADAM17. P78536. recombinant ADAM17, EDANS/DABCYL FRET peptide cleavage. inhibition, % at 6.95 µM. actives 0.83% (n = 370,000). AID 720648;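 active means inhibition above the mean of compounds lying between control limits plus 3 SD, set per campaign, cut at about 8.5% in these data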;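 further: 0% = DMSO-only wells as the low control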
MT1-MMP act inh – blocks activation of human MT1-MMP; P50281; HT1080 RFP-PRO-GFP cells, GFP/RFP ratio fluorescence, overnight; percent of plate control window, DMSO zero; GFP/RFP ratio change, % at 20 µM; actives 0.061% (n = 360,000); AID 651647;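 active means GFP/RFP ratio change of at least 30% with cell ATP level not reduced by more than half and red fluorescence within 50% of control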
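Assay system: HT1080 RFP-PRO-GFP cells. Benchmarks: DMSO vehicle wells and RFP-L50D-GFP reporter cell wells. Times: overnight cell settling, then overnight compound exposure, 37 °C, 5% CO2. Compound: 20 µM single dose, 1% DMSO. Read-out basis: GFP/RFP fluorescence ratio.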
SKN-1 inh – blocks SKN-1 activity in C. elegans; actives 0.49% (n = 360,000); AID 624304; inhibition, % at 21.8 µM; C. elegans VP596 Pgst-4::GFP/RFP ratio, acrylamide-induced, 24 h;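 active means interference check ratio from 0.5 to 1.5 plus GFP to RFP signal ratio inhibition reaching or exceeding a fixed threshold, cut at about 30% in these data, passing the limit was not always enough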
Rh123 counter – membrane potential counter-screen of mitochondrial pore inhibitors | shares compounds with MPTP block | isolated mitochondria, Rhodamine 123 fluorescence | inhibition, % at 10 µM | actives 78% (n = 5,000) | AID 624504; in the data active means inhibition above about 22%;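 further: 0% = DMSO vehicle and 100% = positive control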
MPTP swell DR – dose response confirmation of mitochondrial permeability transition pore inhibitors | IC50, µM | shares compounds with MPTP block | isolated mitochondria swelling, absorbance | actives 58% (n = 780); in the data active means IC50 below about 20 µM
MPTP counter DR – counter-screen for mitochondrial permeability transition pore inhibitors, dose response; shares compounds with MPTP block; isolated mitochondria counterscreen, fluorescence read-out; IC50, µM; actives 49% (n = 780); AID 651564; in the data active means IC50 below about 80 µM
* = called active by the depositor; i = inactive; x = no result shown.

SMILES	ADAM10 inh	MPTP block	GRIN3A LBD mod	ADAM17 inh	MT1-MMP act inh	SKN-1 inh	Rh123 counter	others
O=C(Nc1ccc(Cl)c(Cl)c1)Nc1nc(-c2ccccc2)cs1	2	74*	160*	0	-8	14	73*
COc1ccc(C(=O)COC(=O)c2ccc(Cl)nc2)c(OC)c1	-20	-3	0	-3	-2	6	x
O=C(Nc1ccc(Cl)cc1)Nc1nnc(CSc2ccc(Cl)cc2)s1	-2	85*	27*	-1	-10	0	63*
Clc1ccc(C(c2ccccc2)N2CCNCC2)cc1 (configuration not stated)	-2	80*	0	-5	-30	2	-12	MPTP swell DR=6.7*;MPTP counter DR=>80
Cc1ccc(-c2nnn(CC(=O)NCC3CC3)n2)o1	-4	-2	-1	-4	1	-7	x
Cc1ccc(S(=O)(=O)N2CCCCC2)cc1C(=O)Nc1ccc(N2CCOCC2)cc1	7	17	0	7	10	0	x
C#CCOCCOCCOCCNc1nc(N2CCN(C(=O)CCCCCCCCCCNC(=O)[C@@H](CCSC)n3cc(CCO)nn3)CC2)nc(N2CCN(C(=O)CCCCCCCCCCNC(=O)[C@H](CO)n3cc(CCCCCN)nn3)CC2)n1	x	-8	4	x	8	-15	x
N#CC(=C1C=C(Br)C(=NO)C=C1Cl)c1cccc2ccccc12	7	76*	x	4	0	6	57*
Cc1ccc(C(=O)/C=C\C(=O)c2ccc(C)cc2)cc1	-6	0	2	-5	-1	-8	x
Cc1ccc(C)c(C(C)NC(=O)C2CC=CCC2C(=O)O)c1 (configuration not stated)	-7	1	1	-5	4	10	x
O=C(NCCSCc1ccco1)Nc1cc(Cl)cc(Cl)c1	10	86*	3	3	-1	8	90*
COCCNC(=S)NCc1ccc2[nH]c3c(c2c1)CCCC3	-17	-1	-6	-8	5	-13	x
Cc1ccc(S(=O)(=O)N2[C@@H](CO)CO[C@H]2CC(=O)OCc2ccccc2)cc1	-9	0	x	-1	9	4	x
O=S1(=O)c2ccc(N3CCN(Cc4ccccc4F)CC3)cc2Oc2ccccc2CN1Cc1cn(Cc2ccc(F)cc2)nn1	4	x	x	0	x	x	x
CN1CCN(C2CN(Cc3cn(Cc4cccc(Cl)c4)nn3)S(=O)(=O)C2)CC1 (configuration not stated)	-11	0	x	-7	6	-5	x
Cc1cc(OCC(=O)Nc2ccncc2)c(C)cc1Br	3	98*	-3	4	8	-17	84*
O=C(CSc1ncccn1)N1CCN(C(c2ccccc2)c2ccccc2)CC1	-2	0	1	-3	-6	5	x
CC(=O)Nc1ccc(NC(=O)c2ccco2)cc1	3	1	-6	-2	5	-1	x
COc1cccc(N2CCN(Cc3ncc(-c4ccccc4)o3)CC2)c1	2	1	0	2	-1	7	x
Cc1cc(C)nc(N(C#N)CCOc2ccc(Cl)cc2)n1	2	-1	-2	-2	-6	9	x
Cc1nc2ccc(NC(=O)COc3cccc(F)c3)cc2s1	-4	1	-10	-3	-1	3	x
CCOc1cc(N2CCOCC2)c(OCC)cc1NC(=O)COC(=O)[C@@H]1CCCN1S(=O)(=O)c1ccccc1F	-2	-1	-1	3	0	7	x
O=C(Nc1cccc(-c2cn3cccnc3n2)c1)c1ccco1	x	0	0	x	9	26	x
CCN1C(=O)CSC1=NC1C2CC3CC(C2)CC1C3 (configuration not stated)	4	77*	2	0	-7	9	-4	MPTP swell DR=8.1*;MPTP counter DR=36*
Cc1cc(F)ccc1NC(=O)c1ccc(NS(=O)(=O)c2cc(C(C)(C)C)ccc2C)cc1	4	5	9	4	-2	6	x
